The values that follow come from ChEMBL document CHEMBL4834403, “Design and Synthesis of Novel Epigenetic Inhibitors Targeting Histone Deacetylases, DNA Methyltransferase 1, and Lysine Methyltransferase G9a with In Vivo Efficacy in Multiple Myeloma” (J Med Chem, 2021).

Where only a bound is given, the exact number is not on record here.

What is called IC50 is the concentration at which inhibition is half-maximal. The LC50 is the concentration lethal to half of the exposed cells or organisms. For orientation: CL/F means clearance divided by bioavailability, as obtained after extravascular dosing. The inhibition is the change of the read-out against control, counted positive when it falls. For orientation: half-life means how long it takes for the measured level to halve. Lower therefore signals fast loss.

Data set [1] has as its target Histone deacetylase 1 (Homo sapiens, UniProt Q13547). Nature of the data set: Inhibition of full length human C-terminal His-tagged/C-terminal Flag-tagged HDAC1 using fluorogenic acetylated peptide as substrate incubated for 30 mins by fluorescence plate reader assay.
Data set [2] has as its system NCI-H929. Nature of the data set: Antiproliferative activity against human NCI-H929 cells assessed as inhibition of cell proliferation measured up to 72 hrs by CellTiter96 Aqueous one reagent based assay. Format: functional. The following applies: NCI-H929, 72 h, time hrs <=72.
Data set [3] deals with T1, Histone-lysine N-methyltransferase EHMT2 (Homo sapiens, UniProt Q96KQ7).
T1 sequence (Q96KQ7 whole entry): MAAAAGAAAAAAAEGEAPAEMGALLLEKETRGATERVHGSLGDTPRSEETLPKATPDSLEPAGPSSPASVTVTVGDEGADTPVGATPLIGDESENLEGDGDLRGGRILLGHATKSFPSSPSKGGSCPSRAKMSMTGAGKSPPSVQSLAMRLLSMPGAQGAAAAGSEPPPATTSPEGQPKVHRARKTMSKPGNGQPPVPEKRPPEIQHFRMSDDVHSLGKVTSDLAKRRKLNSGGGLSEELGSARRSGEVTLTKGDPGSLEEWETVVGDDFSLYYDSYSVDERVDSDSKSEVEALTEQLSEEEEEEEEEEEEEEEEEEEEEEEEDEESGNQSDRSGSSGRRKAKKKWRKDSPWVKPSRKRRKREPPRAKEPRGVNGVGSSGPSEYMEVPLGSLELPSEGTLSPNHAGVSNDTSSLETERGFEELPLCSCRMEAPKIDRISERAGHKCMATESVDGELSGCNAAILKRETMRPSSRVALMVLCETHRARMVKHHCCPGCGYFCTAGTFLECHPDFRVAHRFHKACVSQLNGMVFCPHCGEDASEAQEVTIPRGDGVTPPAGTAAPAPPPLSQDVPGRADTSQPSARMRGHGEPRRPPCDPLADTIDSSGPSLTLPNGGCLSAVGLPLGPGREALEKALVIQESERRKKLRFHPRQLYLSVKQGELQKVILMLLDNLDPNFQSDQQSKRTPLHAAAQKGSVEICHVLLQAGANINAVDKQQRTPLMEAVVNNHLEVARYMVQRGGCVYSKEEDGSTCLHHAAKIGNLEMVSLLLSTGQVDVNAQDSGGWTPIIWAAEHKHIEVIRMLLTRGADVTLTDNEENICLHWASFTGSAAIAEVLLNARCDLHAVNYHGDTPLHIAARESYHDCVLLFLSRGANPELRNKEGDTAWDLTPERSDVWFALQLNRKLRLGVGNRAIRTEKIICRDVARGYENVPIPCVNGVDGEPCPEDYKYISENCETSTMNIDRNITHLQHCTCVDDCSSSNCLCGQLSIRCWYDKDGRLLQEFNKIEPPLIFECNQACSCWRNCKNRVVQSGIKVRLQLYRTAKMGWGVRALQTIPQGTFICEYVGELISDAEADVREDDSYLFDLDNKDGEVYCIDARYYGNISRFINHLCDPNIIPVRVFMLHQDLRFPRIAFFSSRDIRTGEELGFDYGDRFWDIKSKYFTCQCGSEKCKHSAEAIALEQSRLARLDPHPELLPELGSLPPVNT
The experiment in a line: Inhibition of human G9a enzyme using histone monomethyl-H3K9 peptide as substrate incubated for 1 hr in presence of SAM by TR-FRET assay.

A short description of data set [4]: Antiproliferative activity against human KMS-28BM cells assessed as inhibition of cell proliferation measured up to 72 hrs by CellTiter96 Aqueous one reagent based assay. Format: functional. Particulars: time hrs <=72.
For data set [5], the target named is Histone deacetylase 3/Nuclear receptor corepressor 2 (HDAC3/NCoR2) (Homo sapiens, UniProt O15379). The experiment in a line: Inhibition of full length human C-terminal His-tagged HDAC3/human N-terminal GST-agged NCOR2 using fluorogenic acetylated peptide as substrate incubated for 30 mins by fluorescence plate reader assay. Format: protein-complex assay.
The subject of data set [6] is THLE-2. Nature of the data set: Cytotoxicity against human THLE-2 cells assessed as decrease in cell viability measured after 72 hrs by Vialight-plus cell proliferation assay. The data set is classed as cell-based. The following applies: thle-2, 72 h. The method in brief:
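Human THLE-2 cells exposed to compound for 72 h. Cytotoxicity reported as LC50 and pLC50, averaged from at least two independent experiments on different days.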

Data set [7] can be described thus: Toxicity in mouse assessed as mouse death at 5 mg/kg, ip after 15 mins. The data set is classed as organism-based. The following applies: in vivo, 0.25 h. The method in brief:
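Observation made during a preliminary pharmacokinetic study with i.p. dosing, n = 5 mice per dose level, with blood extraction after administration.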

For data set [8], the system named is MM1.S. Nature of the data set: Antiproliferative activity against human MM1.S cells assessed as inhibition of cell proliferation measured up to 72 hrs by CellTiter96 Aqueous one reagent based assay. The data set is classed as functional.
Data set [9] has as its system JJN-3. Nature of the data set: Antiproliferative activity against human JJN-3 cells assessed as inhibition of cell proliferation measured up to 72 hrs by CellTiter96 Aqueous one reagent based assay. Format: functional. Particulars: JJN-3, 72 h, time hrs <=72.
Data set [10] is described as follows: Apparent volume of distribution during terminal phase in BALB/c RAG2-/- gammaC-/- mouse at 10 mg/kg, ip measured up to 24 hrs by UPLC-triple quadrupole MS analysis. The following applies: in vivo, read-out: Vz/F. The data set is classed as ADME, organism-based.
Data set [11] in a line: Apparent oral clearance in BALB/c RAG2-/- gammaC-/- mouse at 10 mg/kg, ip measured up to 24 hrs by UPLC-triple quadrupole MS analysis. Particulars: in vivo. The data set is classed as ADME, organism-based.
For data set [12], the target named is CYP3A4 (Homo sapiens, UniProt P08684). The experiment in a line: Inhibition of CYP3A4 in human liver microsomes at 10 uM incubated for 10 mins in presence of NADPH by LC-MS/MS analysis relative to control. The data set is classed as ADME.
Data set [13] in a line: Half life in BALB/c RAG2-/- gammaC-/- mouse at 10 mg/kg, ip measured up to 24 hrs by UPLC-triple quadrupole MS analysis. Format: ADME, organism-based. The following applies: in vivo.
The nature of data set [14]: Toxicity in BALB/c RAG2-/- gammaC-/- mouse xenografted with human MM1.S cells assessed as effect on body weight at 10 mg/kg, ip administered for 5 consecutive days followed by 2 days rest and measured after 35 days. Format: organism-based. The following applies: in vivo, 840 h, time 35 day. (In general: Xenograft models place foreign cells or tissue in a host animal.)

Data set [15] is described as follows: Permeability of the compound in PBS/EtOH buffer (70:30) incubated for 18 hrs by UV plate reader based PAMPA assay. Format: ADME. Particulars: read-out: permeability. (In general: In PAMPA a lipid-coated filter parts donor from acceptor wells.)
Data set [16] has as its system MM1.S. The experiment in a line: Induction of DNA hypomethylation in human MM1.S cells assessed as CPG hypomethylation at position 5 at 10 nM measured after 5 days relative to control. Format: cell-based. The following applies: time 5.0 day. In a few lines:
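MM1.S cells dosed every day for 5 days at 2 μM or 10 nM. DNA methylation at CpGs of the POU4F2 promoter read by pyrosequencing; run in duplicate.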

For data set [17], the system named is MM1.S. Nature of the data set: Antitumor activity against human MM1.S cells xenografted in BALB/c RAG2-/- gammaC-/- mouse assessed as reduction in tumor volume at 10 mg/kg, ip administered for 5 consecutive days followed by 2 days rest and measured after 35 days (reference value: 3836 +/- 1696 mm3). Format: functional. Particulars: time 35 day.
Where [18] appears, read: time hrs <=72, read-out: pGI50 (converted).

Chain of Histone deacetylase 1 (Q13547 whole entry): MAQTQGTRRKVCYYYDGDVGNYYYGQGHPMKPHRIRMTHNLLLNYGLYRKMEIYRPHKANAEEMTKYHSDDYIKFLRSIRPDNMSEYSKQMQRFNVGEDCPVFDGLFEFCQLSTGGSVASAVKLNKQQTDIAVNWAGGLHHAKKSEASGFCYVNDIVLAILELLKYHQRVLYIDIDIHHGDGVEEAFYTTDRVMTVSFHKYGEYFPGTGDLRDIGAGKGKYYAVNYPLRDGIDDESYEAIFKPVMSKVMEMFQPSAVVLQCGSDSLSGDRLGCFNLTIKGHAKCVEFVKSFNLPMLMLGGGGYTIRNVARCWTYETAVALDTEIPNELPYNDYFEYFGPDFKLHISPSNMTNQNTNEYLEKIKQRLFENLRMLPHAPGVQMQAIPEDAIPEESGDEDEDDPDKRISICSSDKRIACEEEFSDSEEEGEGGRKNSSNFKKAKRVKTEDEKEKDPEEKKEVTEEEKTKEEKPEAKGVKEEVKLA
Chain of Histone deacetylase 3/Nuclear receptor corepressor 2 (HDAC3/NCoR2) (O15379 whole entry): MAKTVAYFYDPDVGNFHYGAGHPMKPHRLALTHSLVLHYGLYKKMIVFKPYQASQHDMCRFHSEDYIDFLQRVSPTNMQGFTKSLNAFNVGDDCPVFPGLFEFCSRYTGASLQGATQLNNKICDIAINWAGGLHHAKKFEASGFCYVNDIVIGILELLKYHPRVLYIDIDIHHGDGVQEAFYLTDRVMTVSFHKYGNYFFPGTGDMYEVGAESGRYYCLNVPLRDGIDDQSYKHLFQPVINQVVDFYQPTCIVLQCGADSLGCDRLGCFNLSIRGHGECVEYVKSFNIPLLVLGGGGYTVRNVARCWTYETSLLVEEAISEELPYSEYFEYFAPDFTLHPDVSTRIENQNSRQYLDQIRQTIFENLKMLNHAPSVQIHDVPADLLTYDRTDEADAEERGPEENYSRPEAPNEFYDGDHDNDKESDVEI
Chain of Histone deacetylase 3/Nuclear receptor corepressor 2 (HDAC3/NCoR2) (Q9Y618 whole entry, further chain): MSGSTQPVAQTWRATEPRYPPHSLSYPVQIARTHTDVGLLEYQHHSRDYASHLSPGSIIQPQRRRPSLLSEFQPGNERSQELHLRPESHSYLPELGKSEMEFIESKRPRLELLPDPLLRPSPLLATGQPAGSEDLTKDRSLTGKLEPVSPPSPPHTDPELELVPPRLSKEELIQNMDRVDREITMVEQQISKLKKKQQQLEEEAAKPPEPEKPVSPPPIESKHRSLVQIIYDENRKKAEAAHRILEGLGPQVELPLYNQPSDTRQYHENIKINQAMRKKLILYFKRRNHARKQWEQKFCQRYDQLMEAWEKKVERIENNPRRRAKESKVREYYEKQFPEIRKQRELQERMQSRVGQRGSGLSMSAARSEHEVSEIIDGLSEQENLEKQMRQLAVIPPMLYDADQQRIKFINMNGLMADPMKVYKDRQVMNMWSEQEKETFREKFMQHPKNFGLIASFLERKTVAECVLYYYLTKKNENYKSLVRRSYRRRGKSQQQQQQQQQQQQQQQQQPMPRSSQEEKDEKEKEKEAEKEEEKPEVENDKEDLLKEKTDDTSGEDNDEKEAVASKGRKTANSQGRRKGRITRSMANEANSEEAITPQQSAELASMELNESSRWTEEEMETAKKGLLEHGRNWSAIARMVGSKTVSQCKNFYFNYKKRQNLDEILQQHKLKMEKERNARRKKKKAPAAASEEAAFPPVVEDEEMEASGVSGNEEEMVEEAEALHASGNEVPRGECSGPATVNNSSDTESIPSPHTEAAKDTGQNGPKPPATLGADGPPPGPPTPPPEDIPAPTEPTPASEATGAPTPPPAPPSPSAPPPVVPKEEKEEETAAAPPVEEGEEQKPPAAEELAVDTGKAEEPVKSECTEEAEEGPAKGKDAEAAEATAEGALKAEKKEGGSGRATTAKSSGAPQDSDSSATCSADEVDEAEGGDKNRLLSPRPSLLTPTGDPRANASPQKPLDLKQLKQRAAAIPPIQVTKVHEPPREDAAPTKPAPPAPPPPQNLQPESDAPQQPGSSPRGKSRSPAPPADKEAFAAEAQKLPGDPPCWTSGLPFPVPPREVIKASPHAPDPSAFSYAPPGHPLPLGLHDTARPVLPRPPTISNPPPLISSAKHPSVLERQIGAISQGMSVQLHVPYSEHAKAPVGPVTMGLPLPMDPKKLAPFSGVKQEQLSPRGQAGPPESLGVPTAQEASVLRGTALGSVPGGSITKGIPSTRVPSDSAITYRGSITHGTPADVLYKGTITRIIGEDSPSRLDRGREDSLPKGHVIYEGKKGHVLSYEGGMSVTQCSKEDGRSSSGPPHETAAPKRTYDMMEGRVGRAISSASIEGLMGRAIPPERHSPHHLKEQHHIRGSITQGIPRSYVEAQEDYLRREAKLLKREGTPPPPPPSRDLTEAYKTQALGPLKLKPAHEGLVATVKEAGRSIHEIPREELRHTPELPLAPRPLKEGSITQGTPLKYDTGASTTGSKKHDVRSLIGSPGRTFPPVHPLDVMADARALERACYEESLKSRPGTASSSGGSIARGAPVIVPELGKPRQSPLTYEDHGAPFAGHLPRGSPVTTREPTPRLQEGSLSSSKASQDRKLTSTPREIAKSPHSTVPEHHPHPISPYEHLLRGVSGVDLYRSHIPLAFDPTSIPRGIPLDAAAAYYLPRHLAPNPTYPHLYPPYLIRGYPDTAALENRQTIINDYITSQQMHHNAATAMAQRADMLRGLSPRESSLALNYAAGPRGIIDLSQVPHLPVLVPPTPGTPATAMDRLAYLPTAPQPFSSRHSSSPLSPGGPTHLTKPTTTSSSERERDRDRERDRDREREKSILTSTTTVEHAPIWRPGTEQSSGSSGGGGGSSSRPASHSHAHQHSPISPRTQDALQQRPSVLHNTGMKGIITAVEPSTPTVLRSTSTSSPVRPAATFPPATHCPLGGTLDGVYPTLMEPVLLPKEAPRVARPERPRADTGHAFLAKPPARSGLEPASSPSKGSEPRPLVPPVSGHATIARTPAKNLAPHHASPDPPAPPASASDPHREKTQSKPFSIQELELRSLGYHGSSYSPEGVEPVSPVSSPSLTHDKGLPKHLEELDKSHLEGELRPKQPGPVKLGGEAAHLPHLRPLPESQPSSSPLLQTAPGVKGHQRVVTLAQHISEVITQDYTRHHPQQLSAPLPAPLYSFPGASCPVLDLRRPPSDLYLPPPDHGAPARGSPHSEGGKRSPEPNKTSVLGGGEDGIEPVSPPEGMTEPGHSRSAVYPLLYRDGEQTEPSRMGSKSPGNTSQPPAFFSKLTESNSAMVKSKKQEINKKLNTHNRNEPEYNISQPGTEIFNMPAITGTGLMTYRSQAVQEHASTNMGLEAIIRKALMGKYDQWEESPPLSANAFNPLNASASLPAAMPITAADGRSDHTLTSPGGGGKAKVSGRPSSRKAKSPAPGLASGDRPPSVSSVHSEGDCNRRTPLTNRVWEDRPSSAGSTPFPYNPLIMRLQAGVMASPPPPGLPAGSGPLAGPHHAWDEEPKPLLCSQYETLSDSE
Chain of CYP3A4 (P08684 whole entry): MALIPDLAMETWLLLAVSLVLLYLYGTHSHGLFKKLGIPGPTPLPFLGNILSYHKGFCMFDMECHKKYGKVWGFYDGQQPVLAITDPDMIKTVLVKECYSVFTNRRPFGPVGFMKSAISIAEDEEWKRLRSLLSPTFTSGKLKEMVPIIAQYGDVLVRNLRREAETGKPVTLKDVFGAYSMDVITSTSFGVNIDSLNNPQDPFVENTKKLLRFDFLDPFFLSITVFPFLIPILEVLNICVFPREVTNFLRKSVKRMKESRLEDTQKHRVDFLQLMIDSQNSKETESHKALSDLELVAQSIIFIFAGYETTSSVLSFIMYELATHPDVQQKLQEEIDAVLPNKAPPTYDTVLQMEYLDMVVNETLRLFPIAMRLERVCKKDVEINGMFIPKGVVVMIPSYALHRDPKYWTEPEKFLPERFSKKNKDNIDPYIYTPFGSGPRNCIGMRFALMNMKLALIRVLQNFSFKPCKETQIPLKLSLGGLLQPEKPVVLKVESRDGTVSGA

With `COc1cc2c(NCC3CCN(c4ncc(C(=O)NO)cn4)CC3)cc(-c3ccc(C)o3)nc2cc1OCCCN1CCCC1`, the values for the IC50 in [1], in data set [3] and in data set [5] were 3 nM, 269 nM and 5 nM, respectively. Moreover, the GI50 in data set [2] was 981 nM; in [4], 1300 nM; in data set [8] (time hrs <=72, read-out: GI50) it was 2080 nM; in data set [8] (setting [18]) it was 2090 nM; in data set [9], 6040 nM. The LC50 in data set [6] was 10900 nM. Besides, the pLC50 in [6] is 4.96. Also, the Activity result in data set [7] was “Toxic”.

With `COc1cc2nc(-c3ccc(C)o3)cc(NCC3CCN(c4ncc(C(=O)NO)cn4)CC3)c2cc1OC`, the IC50 in data set [1] is 7 nM; in data set [3], greater than 10000 nM; in data set [5], 18 nM. In addition, the GI50 in data set [2] is 103 nM; in data set [4], 547 nM; in data set [8] (time hrs <=72, read-out: GI50), 32 nM; in data set [8] (setting [18]) it was 31.6 nM; in [9], 482 nM. For the same compound, in data set [10], the Vd/F came out at 4.6 L. The LC50 in [6] amounted to 794 nM. The pLC50 in data set [6] is recorded as 6.1. In [11], the CL/F was 13.3 mL/min. The inhibition at 10 min, 10 µM in data set [12] came out at 50.8%. The compound also gave a half-life in [13] of 3.8 h. For the same compound, the Activity result was “Non-Toxic” in data set [14], 10% in [16] and 1788 mm3 in data set [17]. In data set [15], the Papp at 18 h worked out at 0.504 ×10⁻⁶ cm/s.
